Measured values taken from ChEMBL document CHEMBL4411266, “Triterpenoid Hydroxamates as HIF Prolyl Hydrolase Inhibitors” (J Nat Prod, 2018).
Active and inactive are the calls of the source. No cut-off for these calls is given here.

How the values were obtained:
[1] = biological target: T1, Hypoxia-inducible factor prolyl hydroxylase (Homo sapiens, UniProt Q96KS0+Q9NXG6+Q9GZT9+Q9H6Z9); experiment: Inhibition of PHD (unknown origin) expressed in mouse NIH/3T3 cells harboring HRE-driven luciferase gene assessed as transactivation of HIF1alpha after 6 hrs by luciferase reporter gene assay; type: cell-based
T1 sequence (Q96KS0 whole entry, looked up): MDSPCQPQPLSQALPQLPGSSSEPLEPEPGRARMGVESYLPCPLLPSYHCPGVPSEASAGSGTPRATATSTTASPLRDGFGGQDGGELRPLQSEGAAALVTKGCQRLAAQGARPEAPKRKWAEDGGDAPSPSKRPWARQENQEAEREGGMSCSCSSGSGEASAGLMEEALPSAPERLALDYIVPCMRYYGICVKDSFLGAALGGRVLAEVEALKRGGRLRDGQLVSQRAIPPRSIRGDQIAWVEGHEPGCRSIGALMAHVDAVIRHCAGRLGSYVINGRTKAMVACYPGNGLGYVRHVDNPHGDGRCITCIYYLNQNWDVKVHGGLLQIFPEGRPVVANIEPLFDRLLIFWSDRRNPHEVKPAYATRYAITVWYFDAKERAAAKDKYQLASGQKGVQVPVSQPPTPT
T1 sequence (Q9GZT9 whole entry, looked up): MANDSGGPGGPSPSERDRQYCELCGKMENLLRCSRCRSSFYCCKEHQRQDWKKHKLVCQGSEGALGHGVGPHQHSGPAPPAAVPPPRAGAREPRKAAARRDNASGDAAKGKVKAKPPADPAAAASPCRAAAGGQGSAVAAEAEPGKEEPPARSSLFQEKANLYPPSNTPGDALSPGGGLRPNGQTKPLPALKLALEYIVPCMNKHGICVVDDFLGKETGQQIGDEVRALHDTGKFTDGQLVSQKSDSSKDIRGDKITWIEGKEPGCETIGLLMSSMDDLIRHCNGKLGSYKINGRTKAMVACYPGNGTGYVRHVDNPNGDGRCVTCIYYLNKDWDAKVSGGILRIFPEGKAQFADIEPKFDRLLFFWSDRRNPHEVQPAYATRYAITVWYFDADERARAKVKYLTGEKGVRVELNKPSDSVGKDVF
T1 sequence (Q9H6Z9 whole entry, looked up): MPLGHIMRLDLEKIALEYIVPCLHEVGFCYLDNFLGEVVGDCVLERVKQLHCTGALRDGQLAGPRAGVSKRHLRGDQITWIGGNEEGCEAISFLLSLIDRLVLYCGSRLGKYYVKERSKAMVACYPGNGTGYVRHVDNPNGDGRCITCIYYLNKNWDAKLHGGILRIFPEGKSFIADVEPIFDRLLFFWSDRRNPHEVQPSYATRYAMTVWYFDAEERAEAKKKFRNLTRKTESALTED
T1 sequence (Q9NXG6 whole entry, looked up): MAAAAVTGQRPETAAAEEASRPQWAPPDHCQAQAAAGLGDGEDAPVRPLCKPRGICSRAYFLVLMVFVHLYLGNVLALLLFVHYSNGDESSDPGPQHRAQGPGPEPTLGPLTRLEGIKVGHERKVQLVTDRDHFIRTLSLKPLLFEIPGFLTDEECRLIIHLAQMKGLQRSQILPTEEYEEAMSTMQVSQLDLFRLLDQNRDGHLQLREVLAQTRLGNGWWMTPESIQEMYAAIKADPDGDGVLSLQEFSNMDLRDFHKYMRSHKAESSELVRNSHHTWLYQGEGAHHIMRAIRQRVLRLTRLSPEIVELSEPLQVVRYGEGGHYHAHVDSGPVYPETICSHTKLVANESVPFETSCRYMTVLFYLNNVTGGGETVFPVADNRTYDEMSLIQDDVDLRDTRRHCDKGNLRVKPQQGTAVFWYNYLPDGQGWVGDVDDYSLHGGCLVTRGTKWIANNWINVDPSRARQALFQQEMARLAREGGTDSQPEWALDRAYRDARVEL
Outline: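 NIH-3T3 mouse cells stably carrying an EPO-HRE luciferase reporter (three HRE copies from the erythropoietin promoter) treated with compounds for 6 h. Cells then washed twice in PBS and lysed in Tris-phosphate pH 7.8 buffer with MgCl2, DTT, Triton X-100 and glycerol for 15 min at room temperature. Luciferase measured in the supernatant after centrifugation.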

[2] = biological target: T1, Hypoxia-inducible factor prolyl hydroxylase; experiment: Inhibition of PHD (unknown origin) expressed in mouse NIH/3T3 cells harboring HRE-driven luciferase gene assessed as transactivation of HIF1alpha after 6 hrs by luciferase reporter gene assay relative to deferoxamine; type: cell-based
Outline: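 Mouse NIH-3T3 cells with a stably transfected EPO-HRE luciferase reporter exposed to compounds for 6 h, then washed, lysed and read for luciferase in the cleared lysate. EC50 and intrinsic relative activity (IRA) were calculated relative to 150 μM deferoxamine as reference.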

HEK-293T [3] = experiment: Effect on PHD3 expression in HEK293T cells at 1 to 10 uM after 3 hrs by Western blot analysis; type: ADME, cell-based; conditions: human
Outline: (§1)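 HEK-293T cells treated for 3 h, with DFX (100 μM) as a reference. Cell lysates were made in Tris-HCl pH 7.5/NaCl/glycerol/NP-40 buffer with protease and phosphatase inhibitors. 30 μg protein was run on 10% SDS-PAGE, blotted to PVDF and probed for HIF-1α, PHD1, PHD2 and PHD3. Detection was by HRP secondary and chemiluminescence.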

[4] = biological target: T1, Hypoxia-inducible factor prolyl hydroxylase; experiment: Inhibition of PHD in HEK293T cells assessed as increase in HIF1alpha expression at 10 uM after 15 to 180 mins by Western blot analysis; type: cell-based
Outline: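 HEK-293T cells were stimulated over a time course and HIF-1α was followed by Western blot. Lysis was in NP-40 buffer with protease and phosphatase inhibitors. 30 μg protein was resolved on 10% SDS-PAGE, transferred to PVDF, and detected by HRP secondary and chemiluminescence.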

HEK-293T [5] = experiment: Effect on PHD1 expression in HEK293T cells at 1 to 10 uM after 3 hrs by Western blot analysis; type: ADME, cell-based; conditions: human; outline: as §1
[6] = biological target: T1, Hypoxia-inducible factor prolyl hydroxylase; experiment: Inhibition of PHD in HEK293T cells assessed as increase in HIF1alpha expression at 1 to 10 uM after 3 hrs by Western blot analysis; type: cell-based; outline: as §1
HEK-293T [7] = experiment: Effect on PHD2 expression in HEK293T cells at 10 uM under normoxic condition by Western blot analysis; type: ADME, cell-based; conditions: human
Outline: (§2)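 HEK-293T cells were treated under hypoxia (1% O2) or normoxia, with or without compound. HIF-1α and PHD levels were read by Western blot: NP-40 lysis, 30 μg protein on 10% SDS-PAGE, PVDF transfer, HRP secondary and chemiluminescence.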

[8] = biological target: T1, Hypoxia-inducible factor prolyl hydroxylase; experiment: Reversible inhibition of PHD (unknown origin) expressed in mouse NIH/3T3 cells harboring HRE-driven luciferase gene assessed as transactivation of HIF1alpha at 5 to 25 uM pretreated for 1 hr followed by compound washout and measured after 6 hrs by luciferase reporter gene assay; type: cell-based
Outline: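 NIH-3T3-EPO-Luc cells stably carry an EPO-promoter 3×HRE-luciferase reporter. Cells were pretreated 1 h, then washed or not with PBS and incubated 6 h in complete medium. Lysis was in Tris-phosphate pH 7.8/MgCl2/DTT/Triton buffer and luciferase was read in the lysate. Data are fold induction over untreated cells, means ± SD, n = 3, one-way ANOVA with Tukey's test.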

[9] = biological target: T1, Hypoxia-inducible factor prolyl hydroxylase; experiment: Inhibition of PHD in HEK293T cells assessed as increase in HIF1alpha expression at 1 to 10 uM after 6 hrs in presence of proteasome inhibitor MG132; type: cell-based
Outline: (§3)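 HEK-293T cells were treated for 6 h in the presence of the proteasome inhibitor MG132. Hydroxylated HIF-1α and total HIF-1α were determined by immunoblot: 10% SDS-PAGE, PVDF transfer, HRP/chemiluminescence detection.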

[10] = biological target: T1, Hypoxia-inducible factor prolyl hydroxylase; experiment: Inhibition of PHD in HEK293T cells assessed as increase in HIF1alpha expression at 10 uM under hypoxic condition by Western blot analysis; type: cell-based; outline: as §2
[11] = biological target: T1, Hypoxia-inducible factor prolyl hydroxylase; experiment: Inhibition of PHD in HEK293T cells assessed as increase in HIF1alpha expression at 10 uM under normoxic condition by Western blot analysis; type: cell-based; outline: as §2
[12] = biological target: T1, Hypoxia-inducible factor prolyl hydroxylase; experiment: Inhibition of PHD in HEK293T cells assessed as reduction in HIF1alpha hydroxylation at 1 to 10 uM after 6 hrs in presence of proteasome inhibitor MG132; type: cell-based; outline: as §3
HEK-293T [13] = experiment: Effect on PHD2 expression in HEK293T cells at 1 to 10 uM after 3 hrs by Western blot analysis; type: ADME, cell-based; conditions: human; outline: as §1
HEK-293T [14] = experiment: Effect on PHD2 expression in HEK293T cells at 10 uM under hypoxic condition by Western blot analysis; type: ADME, cell-based; conditions: human; outline: as §2
[15] = biological target: T1, Hypoxia-inducible factor prolyl hydroxylase; experiment: Inhibition of PHD (unknown origin) expressed in mouse NIH/3T3 cells harboring HRE-driven luciferase gene assessed as transactivation of HIF1alpha at 1 to 25 uM after 6 hrs in presence of 50 uM betulinic acid by luciferase reporter gene assay; type: cell-based
Outline: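 NIH-3T3-EPO-Luc (3×HRE-luciferase) cells were preincubated 30 min with betulinic acid (50 μM), then treated with compound for 6 h. Cells were washed in PBS and lysed in Tris-phosphate pH 7.8 buffer, and luciferase was measured in the lysate. Data are fold induction over untreated cells, means ± SD, n = 3, one-way ANOVA with Tukey's test.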

EC50 [1]	Intrinsic activity [2]	Compound	also measured
7.5 µM	1.19	C=C(C)[C@@H]1CC[C@]2(C)[C@H](CC=C3[C@@H]4CC(C)(C)CC[C@]4(C(=O)OC)CC[C@]32C)[C@@]1(C)CCC(=O)NO	–
3.2 µM	0.48	C=C(C)[C@@H]1CC[C@]2(C(=O)NO)CC[C@]3(C)C(CC[C@@H]4[C@@]5(C)CC=CC(C)(C)[C@@H]5CC[C@]43C)[C@H]12 (some centres undefined)	–
> 50 µM	–	CC1(C)CC[C@]2(C(=O)O)CC[C@]3(C)C(=CC[C@@H]4[C@@]5(C)CC[C@H](O)C(C)(C)[C@@H]5CC[C@]43C)[C@@H]2C1 [OLEANOLIC_ACID]	–
> 50 µM	–	C=C(C)[C@@H]1CC[C@]2(C(=O)O)CC[C@]3(C)C(CC[C@@H]4[C@@]5(C)CC[C@H](OC(=O)CC(C)(C)C(=O)O)C(C)(C)[C@@H]5CC[C@]43C)[C@H]12 (some centres undefined)	–
> 50 µM	–	CC1(C)CCC2(C(=O)O)CC[C@]3(C)C(=CC(=O)[C@@H]4[C@@]5(C)CC[C@H](O)C(C)(C)[C@@H]5CC[C@]43C)[C@@H]2C1 (single isomer, unassigned)	–
> 50 µM	–	CC1(C)[C@@H](O)CC[C@]2(C)[C@H]3C(=O)C=C4[C@@H]5C[C@@](C)(C(=O)O)CC[C@]5(C)CC[C@@]4(C)[C@]3(C)CC[C@@H]12 [ENOXOLONE]	–
16.4 µM	0.39	CC1(C)CCC2(C(=O)NO)CC[C@]3(C)C(=CC[C@@H]4[C@@]5(C)CC[C@H](O)C(C)(C)[C@@H]5CC[C@]43C)[C@@H]2C1 (single isomer, unassigned)	–

Continued, compound first:

Compound	EC50 [1]	Intrinsic activity [2]	also measured
C[C@H]1[C@H](C)CC[C@]2(C(=O)NO)CC[C@]3(C)C(=CC[C@@H]4[C@@]5(C)CC[C@H](O)C(C)(C)[C@@H]5CC[C@]43C)[C@H]12	7.7 µM	0.17	–
C=C(C)[C@@H]1CC[C@]2(C(=O)NO)CC[C@]3(C)C(CC[C@@H]4[C@@]5(C)CC/C(=N\O)C(C)(C)[C@@H]5CC[C@]43C)[C@@H]12 (some centres undefined)	6.8 µM	0.31	–
C=C(C)[C@@H]1CC[C@]2(C(=O)NO)CC[C@]3(C)C(CC[C@@H]4[C@@]5(C)Cc6cnoc6C(C)(C)[C@@H]5CC[C@]43C)[C@H]12 (some centres undefined)	2.6 µM	0.55	–
CC1(C)CCC2(C(=O)NO)CC[C@]3(C)C(=CC[C@@H]4[C@@]5(C)CC=CC(C)(C)[C@@H]5CC[C@]43C)[C@@H]2C1 (single isomer, unassigned)	5 µM	0.16	–
CC1(C)CC[C@]2(C(=O)NO)CC[C@]3(C)C(=CC(=O)[C@@H]4[C@@]5(C)CC[C@H](O)C(C)(C)[C@@H]5CC[C@]43C)[C@@H]2C1	11.4 µM	0.15	–
CC1(C)CC[C@]2(C(=O)NO)CC[C@]3(C)C(=CC[C@@H]4[C@@]5(C)C[C@@H](O)[C@H](O)C(C)(C)[C@@H]5CC[C@]43C)[C@@H]2C1	7.1 µM	0.1	–
CC1(C)CCC2(C(=O)NO)CC[C@]3(C)C(=CC[C@@H]4[C@@]5(C)CC/C(=N\O)C(C)(C)[C@@H]5CC[C@]43C)[C@@H]2C1 (single isomer, unassigned)	3.8 µM	0.43	–
C[C@H]1[C@H](C)CC[C@]2(C(=O)O)CC[C@]3(C)C(=CC[C@@H]4[C@@]5(C)CC[C@H](O)C(C)(C)[C@@H]5CC[C@]43C)[C@H]12 [URSOLIC ACID]	> 50 µM	–	–
C=C(C)[C@@H]1CC[C@]2(C(=O)NO)CC[C@]3(C)C(CC[C@@H]4[C@@]5(C)CC[C@H](O)C(C)(C)[C@@H]5CC[C@]43C)[C@@H]12 (some centres undefined)	4.8 µM	0.36	Activity (HEK-293T [3]): Non-Toxic; inhibition [4]: Active; Activity (HEK-293T [5]): Non-Toxic; inhibition [6]: Active; Activity (HEK-293T [7]): Non-Toxic; inhibition [8]: Active; inhibition [9]: Active; inhibition [10]: Active; inhibition [11]: Active; inhibition [12]: Active; Activity (HEK-293T [13]): Non-Toxic; Activity (HEK-293T [14]): Non-Toxic; inhibition [15]: inactive
C[C@H]1[C@H](C)CC[C@]2(C(=O)NO)CC[C@]3(C)C(=CC[C@@H]4[C@@]5(C)CC/C(=N\O)C(C)(C)[C@@H]5CC[C@]43C)[C@H]12	8.9 µM	0.1	–
C=C(C)[C@@H]1CC[C@]2(C(=O)NO)CC[C@]3(C)C(CC[C@@H]4[C@@]5(C)Cc6cn[nH]c6C(C)(C)[C@@H]5CC[C@]43C)[C@H]12 (some centres undefined)	2.4 µM	0.34	–
CC1(C)[C@@H](O)CC[C@]2(C)[C@H]3C(=O)C=C4[C@@H]5C[C@@](C)(C(=O)NO)CC[C@]5(C)CC[C@@]4(C)[C@]3(C)CC[C@@H]12	> 50 µM	–	–
CC1(C)CC[C@]2(C(=O)O)CC[C@]3(C)C(=CC[C@@H]4[C@@]5(C)C[C@@H](O)[C@H](O)C(C)(C)[C@@H]5CC[C@]43C)[C@@H]2C1 [MASLINIC ACID]	> 50 µM	–	–
CC1(C)CC[C@]2(C(=O)NO)CC[C@]3(C)C(=CC[C@@H]4[C@@]5(C)CCC(=O)OC(C)(C)[C@@H]5CC[C@]43C)[C@@H]2C1	5.8 µM	2.2	–
C=C(C)[C@@H]1CC[C@]2(C(=O)O)CC[C@]3(C)[C@H](CC[C@@H]4[C@@]5(C)CC[C@H](O)C(C)(C)[C@@H]5CC[C@]43C)[C@@H]12 [BETULINIC ACID]	> 50 µM	–	–
